According to ChEMBL document CHEMBL3875167, “Design and synthesis of chiral 2H-chromene-N-imidazolo-amino acid conjugates as aldose reductase inhibitors” (Eur J Med Chem, 2016):
Active and inactive are the calls of the source. No cut-off for these calls is given here.

How the values were obtained:
[1] = target: Aldo-keto reductase family 1 member B1 (Rattus norvegicus, UniProt P07943); assay: Inhibition of rat lenses ALR2 using DL-glyceraldehyde as substrate preincubated for 10 mins followed by substrate addition measured for 4 mins
Procedure, shortened: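 ALR2 assay run at 30 °C in 1 mL containing 0.10 mM NADPH, 0.1 M sodium phosphate pH 6.2 and enzyme extract. The mixture was preincubated 10 min, then 10 mM DL-glyceraldehyde was added and NADPH oxidation followed for 4 min. Compounds were in DMSO diluted with water. Substrate-free blank rates were subtracted.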

[2] = target: Aldo-keto reductase family 1 member A1 (Rattus norvegicus, UniProt P51635); assay: Inhibition of rat kidney ALR1 using sodium D-glucuronate as substrate preincubated for 10 mins followed by substrate addition measured for 4 mins
Chain of Aldo-keto reductase family 1 member A1 (P51635 whole entry, looked up): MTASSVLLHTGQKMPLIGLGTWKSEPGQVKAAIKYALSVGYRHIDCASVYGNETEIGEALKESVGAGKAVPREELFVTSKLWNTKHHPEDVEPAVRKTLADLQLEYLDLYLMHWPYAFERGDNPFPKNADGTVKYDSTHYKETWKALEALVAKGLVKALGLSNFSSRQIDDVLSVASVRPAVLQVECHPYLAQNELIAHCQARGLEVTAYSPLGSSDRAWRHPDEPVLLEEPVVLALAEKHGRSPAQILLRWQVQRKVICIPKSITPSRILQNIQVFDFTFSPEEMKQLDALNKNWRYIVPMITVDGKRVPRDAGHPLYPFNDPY
Procedure, shortened: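 ALR1 assay run at 37 °C in 1 mL containing 0.12 mM NADPH, 0.1 M sodium phosphate pH 7.2 and enzyme extract. The mixture was preincubated 10 min, then 20 mM sodium D-glucuronate was added and the reaction monitored for 4 min. The nonenzymatic NADPH oxidation rate without substrate was subtracted. Triplicates at ≥3 concentrations in the 20–80% inhibition range were used to build dose-response curves for IC50.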

Rattus norvegicus [3] = species on record: Rattus norvegicus; assay: Selectivity index, ratio of IC50 for rat kidney ALR1 to IC50 for rat lenses ALR2
[4] = Antidiabetic activity in STZ-induced diabetic Sprague-Dawley rat model assessed as aldose reductase activity at 50 uM//kg, po administered for 8 weeks (reference value: 44.66 +/- 2.7 U); format: functional, organism-based
Procedure, shortened: (§1)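 Diabetes was induced in rats by a single i.p. injection of streptozotocin, 35 mg/kg in 0.1 M citrate buffer pH 4.5. Animals with fasting blood glucose >150 mg/dl at 72 h were included. Treatment was given p.o. daily for 8 weeks as a suspension in 2% Tween 80 in saline. Diabetic controls received vehicle only. Lenses were dissected at sacrifice after 8 weeks.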

[5] = Antidiabetic activity in STZ-induced diabetic Sprague-Dawley rat model assessed as decrease in fructose level in lenses at 5 to 50 uM/kg, po administered for 8 weeks; format: functional, organism-based; procedure, shortened: as §1
[6] = Antidiabetic activity in STZ-induced diabetic Sprague-Dawley rat model assessed as effect on body weight at 5 uM/kg, po administered for 8 weeks (reference value: 186 +/- 6.91 g); format: functional, organism-based; procedure, shortened: as §1
[7] = Antidiabetic activity in STZ-induced diabetic Sprague-Dawley rat model assessed as blood glucose level at 5 uM/kg, po administered for 8 weeks measured every week during compound dosing (reference value: 261.53 +/- 53 mg/dl); format: functional, organism-based; procedure, shortened: as §1
[8] = Antidiabetic activity in STZ-induced diabetic Sprague-Dawley rat model assessed as aldose reductase activity at 5 uM//kg, po administered for 8 weeks (reference value: 44.66 +/- 2.7 U); format: functional, organism-based; procedure, shortened: as §1
[9] = Antidiabetic activity in STZ-induced diabetic Sprague-Dawley rat model assessed as decrease in sorbitol level in lenses at 5 to 50 uM/kg, po administered for 8 weeks; format: functional, organism-based; procedure, shortened: as §1
[10] = Antidiabetic activity in STZ-induced diabetic Sprague-Dawley rat model assessed as delay in progression of cataract at 5 to 50 uM/kg, po administered for 8 weeks measured every week during compound dosing by slit-lamp microscopy; format: functional, organism-based; procedure, shortened: as §1
[11] = Antidiabetic activity in STZ-induced diabetic Sprague-Dawley rat model assessed as effect on body weight at 50 uM/kg, po administered for 8 weeks (reference value: 186 +/- 6.91 g); format: functional, organism-based; procedure, shortened: as §1
[12] = Antidiabetic activity in STZ-induced diabetic Sprague-Dawley rat model assessed as blood glucose level at 50 uM/kg, po administered for 8 weeks measured every week during compound dosing (reference value: 261.53 +/- 53 mg/dl); format: functional, organism-based; procedure, shortened: as §1
Rattus norvegicus [13] = assay: Antidiabetic activity in po dosed STZ-induced diabetic Sprague-Dawley rat model assessed as decrease in aldose reductase activity administered for 8 weeks; format: functional, organism-based; procedure, shortened: as §1

O=C(NCc1ncc(-c2ccccc2)[nH]1)C1=Cc2ccccc2OC1
IC50 [1]: 2120 nM
IC50 [2]: 5190 nM
Ratio IC50 (Rattus norvegicus [3]): 2.48

O=C1NC(=O)[C@@]2(CCOc3ccc(F)cc32)N1
Activity [4]: 39 U

O=C(NCc1ncc(-c2ccc(F)cc2)[nH]1)C1=Cc2ccccc2OC1
IC50 [1]: 420 nM
IC50 [2]: 1840 nM
Ratio IC50 (Rattus norvegicus [3]): 4.38

CC(C)[C@H](NC(=O)C1=Cc2ccccc2OC1)c1ncc(-c2ccc(Br)cc2)[nH]1
IC50 [1]: 220 nM
IC50 [2]: 2280 nM
Ratio IC50 (Rattus norvegicus [3]): 10.3

COc1cccc2c1OCC(C(=O)N1CCC[C@H]1c1ncc(-c3cccnc3)[nH]1)=C2
IC50 [1]: 146 nM
IC50 [2]: 1420 nM
Ratio IC50 (Rattus norvegicus [3]): 9.71

O=C(C1=Cc2ccccc2OC1)N1CCC[C@H]1c1ncc(-c2cccnc2)[nH]1
IC50 [1]: 222 nM
IC50 [2]: 2430 nM
Ratio IC50 (Rattus norvegicus [3]): 10.9

COc1cccc2c1OCC(C(=O)NCc1ncc(-c3ccc(Br)cc3)[nH]1)=C2
IC50 [1]: 91 nM
IC50 [2]: 1560 nM
Ratio IC50 (Rattus norvegicus [3]): 17.1

O=C(NCc1ncc(-c2ccc(Cl)cc2)[nH]1)C1=Cc2ccccc2OC1
IC50 [1]: 114 nM
IC50 [2]: 2420 nM
Ratio IC50 (Rattus norvegicus [3]): 21.2

COc1ccc(-c2cnc(CNC(=O)C3=Cc4cccc(OC)c4OC3)[nH]2)cc1
IC50 [1]: 899 nM
IC50 [2]: 1310 nM
Ratio IC50 (Rattus norvegicus [3]): 1.45

O=C(NCc1ncc(-c2ccc(Br)cc2)[nH]1)C1=Cc2ccccc2OC1
IC50 [1]: 732 nM
IC50 [2]: 3380 nM
Ratio IC50 (Rattus norvegicus [3]): 4.61

COc1cccc2c1OCC(C(=O)NCc1ncc(-c3ccc(F)cc3)[nH]1)=C2
IC50 [1]: 71 nM
IC50 [2]: 1620 nM
Ratio IC50 (Rattus norvegicus [3]): 22.8

CC(C)[C@H](NC(=O)C1=Cc2ccccc2OC1)c1ncc(-c2ccccc2)[nH]1
IC50 [1]: 4290 nM
IC50 [2]: 9410 nM
Ratio IC50 (Rattus norvegicus [3]): 2.19

COc1cccc2c1OCC(C(=O)N[C@H](c1ncc(-c3ccccc3)[nH]1)C(C)C)=C2
IC50 [1]: 1000 nM
IC50 [2]: 4870 nM
Ratio IC50 (Rattus norvegicus [3]): 4.87

NC(=O)[C@@H]1C[C@]2(NC(=O)NC2=O)c2cc(F)ccc2O1
Activity [4]: 36.3 U

COc1cccc2c1OCC(C(=O)N[C@H](c1ncc(-c3ccc(Br)cc3)[nH]1)C(C)C)=C2
IC50 [1]: 771 nM
IC50 [2]: 3410 nM
Ratio IC50 (Rattus norvegicus [3]): 4.42

COc1ccc(-c2cnc(CNC(=O)C3=Cc4ccccc4OC3)[nH]2)cc1
IC50 [1]: 275 nM
IC50 [2]: 2540 nM
Ratio IC50 (Rattus norvegicus [3]): 9.22

COc1cccc2c1OCC(C(=O)N1CCC[C@H]1c1ncc(-c3ccccc3)[nH]1)=C2
IC50 [1]: 3070 nM
IC50 [2]: 1830 nM
Ratio IC50 (Rattus norvegicus [3]): 0.596

COc1cccc2c1OCC(C(=O)NCc1ncc(-c3ccc(Cl)cc3)[nH]1)=C2
IC50 [1]: 65 nM
IC50 [2]: 1440 nM
Ratio IC50 (Rattus norvegicus [3]): 22.2

COc1cccc2c1OCC(C(=O)NCc1ncc(-c3ccccc3)[nH]1)=C2
IC50 [1]: 731 nM
IC50 [2]: 1210 nM
Ratio IC50 (Rattus norvegicus [3]): 1.66

O=C(C1=Cc2ccccc2OC1)N1CCC[C@H]1c1ncc(-c2ccccc2)[nH]1
IC50 [1]: 3670 nM
IC50 [2]: 5720 nM
Ratio IC50 (Rattus norvegicus [3]): 1.55

O=C(C1=Cc2ccccc2OC1)N1CCC[C@H]1c1ncc(-c2ccc(Cl)cc2)[nH]1
IC50 [1]: 337 nM
IC50 [2]: 3880 nM
Ratio IC50 (Rattus norvegicus [3]): 11.5

COc1cccc2c1OCC(C(=O)N1CCC[C@H]1c1ncc(-c3ccc(Cl)cc3)[nH]1)=C2
Activity [5]: Active
IC50 [1]: 31 nM
IC50 [2]: 3420 nM
Ratio IC50 (Rattus norvegicus [3]): 110
Activity [6]: 309 g
Activity [7]: 139 mg/dL
Activity [8]: 41.3 U
Activity [9]: Active
Activity [10]: Active
Activity [4]: 39.5 U
Activity [11]: 320 g
Activity [12]: 130 mg/dL
Activity (Rattus norvegicus [13]): Dose-dependent effect
